Bioassay records: PubChem, The Scripps Research Institute Molecular Screening Center
The list is not random: actives were taken first. Their share in the collection is about 0.29%.
proCasp7 act = activates human procaspase-7, counter-screen for procaspase-3 activators; P55210; recombinant procaspase-7, Ac-DEVD-pNA absorbance 405 nm; D23A/D198A/D206A triple mutant, cannot self-cleave; scale: DMSO 0, 5 µM enzyme 100; activation, % at 8.5 µM; hit rate 0.093% among 330,000; AID 463210;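 active = percent activation above the screen-wide mean plus 3 SD, cut at about 25% in these data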
Target sequence (P55210 whole entry D23A/D198A/D206A): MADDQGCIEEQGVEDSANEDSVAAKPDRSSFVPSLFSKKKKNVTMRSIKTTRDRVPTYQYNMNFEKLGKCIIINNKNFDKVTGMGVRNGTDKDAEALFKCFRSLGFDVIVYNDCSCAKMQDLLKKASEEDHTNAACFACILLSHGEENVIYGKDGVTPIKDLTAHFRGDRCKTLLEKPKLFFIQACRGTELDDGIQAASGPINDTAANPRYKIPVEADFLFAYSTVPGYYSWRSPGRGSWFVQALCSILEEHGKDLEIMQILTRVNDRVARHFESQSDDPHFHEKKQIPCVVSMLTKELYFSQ
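signal = Epi-absorbance of released pNA at 405 nm, two timepoints | assay system = Uncleavable procaspase-7 mutant enzyme | reagent = Ac-DEVD-pNA substrate, 400 µM as added | times = 1 h enzyme–compound preincubation and 2 h substrate reaction, both 25 °C | benchmarks = low DMSO alone, high DMSO plus 5 µM PC-7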
PKA-R1A activ = PKA-R1A complex activation. PKA-R1A dissociation, Cy5-IP20 fluorescence polarization; scaled: DMSO 0%, 113 µM cGMP 100%. activation, % at 11.4 µM. hit rate 0.083% among 340,000. AID 504707;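 active = percent activation above the mean of all tested compounds plus 3 SD, cut at about 19% in these data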;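 note: higher means more PKAc released from R1A so a rise in polarization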
PKA-R2B act = PKA-R2B complex activation; PKA-R2B holoenzyme dissociation, Cy5-IP20 fluorescence polarization; R2B truncated from residue 108, S112A mutant; 0% DMSO only, 100% 113 µM cGMP; activation, % at 11.4 µM; hit rate 0.079% among 340,000; AID 504700;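 active = activation above a cutoff set at the mean over all compounds plus 3 SD, cut at about 18% in these data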;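 note: higher means more holoenzyme dissociation and a rise in polarization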
procasp3 activ = activates human procaspase-3 | P42574 | recombinant procaspase-3 D3A, Ac-DEVD-pNA absorbance 405 nm | activation, % at 8.5 µM | hit rate 0.11% among 330,000 | AID 463141;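 active = activation above the mean of all tested compounds plus 3 SD, cut at about 21% in these data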;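 note: 0% = DMSO alone and 100% = DMSO wells spiked with extra 5 µM PC-3 D3A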
Target sequence (P42574 whole entry D9A/D28A/D175A): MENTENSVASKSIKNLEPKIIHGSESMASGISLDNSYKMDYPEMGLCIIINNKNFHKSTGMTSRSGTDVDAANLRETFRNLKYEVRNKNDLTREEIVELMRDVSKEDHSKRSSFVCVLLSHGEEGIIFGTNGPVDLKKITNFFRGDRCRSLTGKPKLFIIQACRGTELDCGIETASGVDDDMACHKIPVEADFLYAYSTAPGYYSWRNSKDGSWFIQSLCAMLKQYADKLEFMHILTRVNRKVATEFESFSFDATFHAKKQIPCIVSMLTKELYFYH
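assay system = Procaspase-3 D3A mutant | signal = absorbance at 405 nm, 0 and 120 min | times = 1 h preincubation plus 2 h reaction at 25 °C | repeats = single replicate | read-out = % activation between DMSO and enzyme-spiked controls | medium = Zinc-free HEPES saline buffer with Triton X-100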
R2B FP artifact = FP assay interference, PKA-R2B counter-screen; activation, % at 11.4 µM; hit rate 6% among 270; shares compounds with PKA-R2B act; FP artifact counterscreen, fluorescence polarization; in the data active = activation above about 20%;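 note: Cy5 labelled IP20 peptide probe with compound but no PKA protein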
PKA-R2B act conf = PKA-R2B complex activation, confirmation; shares compounds with PKA-R2B act; activation, % at 11.4 µM; hit rate 9% among 270; fluorescence polarization; AID 504797; in the data active = activation above about 19%
An asterisk follows results filed as active; . = no result given.

SMILES	proCasp7 act	PKA-R1A activ	PKA-R2B act	procasp3 activ	R2B FP artifact	PKA-R2B act conf
Cc1onc(-c2ccccc2Cl)c1C(=O)NCc1cccnc1	7	10	20*	4	3	5
CCOc1ccc(N(C)S(=O)(=O)c2c[nH]c(C(=O)OC)c2)cc1	8	3	20*	0	3	4
CCN1CCCC1CN(Cc1cc2cc(C)ccc2[nH]c1=O)C(=O)Nc1ccccc1OC (stereo not given)	-11	0	19*	7	1	2
O=c1[nH]nc(SCc2nnc(-c3cccc(Cl)c3)o2)n1C1CCCCC1	0	-7	19*	-4	3	1
COC(=O)Cc1cnc(NC(=O)C2C3CCC(C3)C2C(=O)O)s1 (stereo not given)	-4	4	19*	-1	2	4
CCOC(=O)c1ccc(NC(=S)N(CCN2CCCCCC2)Cc2ccco2)cc1	-16	1	4	-2	.	.
CCC[C@@H]1Cc2ccccc2N1C(C)=O	12	-5	20*	5	-2	-3
COc1ccc(OC)c(-c2nnc3n2N=C(c2ccc(OC)c(OC4CCOC4)c2)CS3)c1 (stereo not given)	5	1	19*	10	-1	-3
CCOc1c(Br)cc(C2NC(=O)CCC2[N+](=O)[O-])cc1OC (stereo not given)	4	-10	5	-9	.	.
CCCCNC(=O)c1onc(CSc2ccccc2F)c1C(=O)O	2	1	-9	4	.	.
N#Cc1cc([N+](=O)[O-])ccc1NC(=O)COC(=O)C1CC2CCCC(C1)C2=O (stereo not given)	1	-3	5	-3	.	.
CCCCCCc1nc2ccccc2c(=O)n1NC(=O)c1c(O)c2c(n(CC(C)C)c1=O)CCCC2	1	-11	-14	8	.	.
CC(=O)N(c1ccc(Cl)cc1)c1nc(C)cc(C)c1C#N	-3	6	20*	-9	1	3
O=c1[nH]cnc2ncc(-c3ccc(O)cc3)nc12	4	-10	20*	-6	7	7
COc1ccccc1NC(=O)c1ccccc1C(=O)Nc1ccccc1OC	10	0	-8	2	.	.
COc1cccc(CN(C(=O)CN2C(=O)c3ccccc3S2(=O)=O)C(C(=O)NCC2CCCO2)c2ccco2)c1 (stereo not given)	-4	-14	5	-4	.	.
CC(=O)Nc1ccc(C(=O)OCc2ccc(Cl)cc2)cc1	6	0	2	2	.	.
CCOC(=O)C1CCCCN1Cc1cn[nH]c1-c1ccc(F)cc1F (stereo not given)	-3	-11	0	6	.	.
Cc1cc(Nc2nnnn2-c2ccccc2)n(-c2ccc(Cl)cc2)n1	7	-15	0	2	.	.
COc1ccc(CCN(Cc2nc3ccccc3c(=O)[nH]2)C(=O)C2CC2)cc1	11	3	19*	7	4	1
COc1ccc(C(CC(=O)N2CCOCC2)C(C)C)cc1 (stereo not given)	13	-4	-15	-2	.	.
OC(CCCN1CCC(O)(c2ccc(Cl)cc2)CC1)c1ccc(F)cc1 (stereo not given)	2	2	19*	6	6	2
CN(C)CCCn1c(SCC(=O)N2CC(=O)Nc3ccccc32)nc2ccccc2c1=O	-3	-4	-9	-10	.	.
COc1ccc(NC(=O)C2CCN(S(=O)(=O)c3ccccc3)CC2)cc1	-7	0	-1	-7	.	.
COc1ccccc1-c1noc(-c2cc(OC)c(OC)c(OC)c2)n1	4	4	3	3	.	.
SMILES	proCasp7 act	PKA-R1A activ	PKA-R2B act	procasp3 activ	R2B FP artifact	PKA-R2B act conf
O=C(Nc1c2c(nn1-c1ccc([N+](=O)[O-])cc1)CS(=O)(=O)C2)C1CC1	7	0	-10	15	.	.
COc1ccc(OC)c(CC(NC(C)=O)C(=O)NC2CCN(c3c(Cc4ccccc4)c(C)nc4ncnn34)CC2)c1 (stereo not given)	3	1	21*	-2	1	-5
Cc1cccc2cc(CN(CCCO)C(=O)Nc3ccccc3Cl)c(=O)[nH]c12	-3	-1	23*	-3	-1	3
Cc1ccc(-c2nnc(NC(=O)CCS(=O)(=O)c3ccc(F)cc3)o2)c(C)c1	4	6	0	-5	.	.
COc1ccc(S(=O)(=O)N2CCC(C(=O)Nc3c(F)cccc3F)CC2)cc1	7	-5	21*	9	3	1
CC(C)(C)C(=O)Nc1nc(C2CCCN2S(=O)(=O)c2ccc(Cl)cc2)cs1 (stereo not given)	7	2	19*	3	-1	1
O=C(Nc1ccc(C(=O)O)cc1)/C(=C\c1ccco1)NC(=O)c1ccc(Br)cc1	.	0	24*	.	4	1
OC1OC[C@@H](O)[C@H](O)[C@H]1O (stereo not given in full)	4	.	.	8	.	.
CCN1CCN(C(=O)c2cc(-c3ccco3)nc3ccccc23)CC1	-3	-9	-3	0	.	.
CCOC(=O)CNC(=S)SC	0	-7	-2	5	.	.
COc1ccc(CCNC(=O)CSc2nnnn2-c2ccc(OC)c(OC)c2)cc1OC	2	-2	0	9	.	.
COc1ccc(NC(=O)Nc2ccc3c(c2)C(=O)N([C@H](C)CO)C[C@H](C)[C@@H](CN(C)C(=O)Nc2ccc(C(F)(F)F)cc2)O3)cc1	4	-6	19*	3	1	-3
Oc1ccc(/C=N/Nc2ncnc3nc[nH]c23)cc1	0	-4	22*	-7	2	-5
CCN(CC)CCNC(=O)c1ccc(NC2=NC3CS(=O)(=O)CC3S2)cc1 (stereo not given)	14	12	19*	12	2	0
COC(=O)c1nnc(-c2ccccc2)c(-c2ccccc2)n1	-6	0	-7	3	.	.
CC(=O)N1CCN(c2ccc(NC(=O)C(C)Oc3ccc(Cl)cc3Cl)cc2)CC1 (stereo not given)	-10	-6	19*	-1	2	3
O=C(COC(=O)COc1ccc(Cl)cc1)Nc1ccc2c(c1)OCCO2	-5	1	19*	9	3	4
Cc1oc(-c2ccccc2F)nc1CS(=O)CC(=O)NC1CCCCC1 (stereo not given)	6	-4	5	-7	.	.
Cc1ccc(/C=C/C(=O)NCCc2ccccc2)o1	-22	-15	-4	-18	.	.
Cc1ccc(C)c(NC(=O)CSc2nnc(-c3ccccc3)o2)c1	0	-1	-7	3	.	.
CNc1snc(C)c1C(=O)OCC(=O)Nc1ccc(C)cc1F	.	-7	-14	.	.	.
